A selection: hits, their analogues and other compounds. The true share with any hit is near 2.6%.
SIAE primary: human SIAE inhibitors, primary screen, biochemical, fluorescence polarization, FP-Rh probe, 1536-well HTS; Sialate O-acetylesterase (Homo sapiens), Q9HAT2; SIAE FP-Rh probe binding; inhibition, % at 9.66 µM; 370,000 tested, 0.69% active; AID 1053197, 2014;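 active means inhibition above a cutoff: mean of compounds within the control limits plus 3 SD of those, cut at about 17% in these data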;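 further: 0% = plate median of compound wells and 100% = probe without SIAE protein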
Target sequence (Q9HAT2 whole entry, looked up): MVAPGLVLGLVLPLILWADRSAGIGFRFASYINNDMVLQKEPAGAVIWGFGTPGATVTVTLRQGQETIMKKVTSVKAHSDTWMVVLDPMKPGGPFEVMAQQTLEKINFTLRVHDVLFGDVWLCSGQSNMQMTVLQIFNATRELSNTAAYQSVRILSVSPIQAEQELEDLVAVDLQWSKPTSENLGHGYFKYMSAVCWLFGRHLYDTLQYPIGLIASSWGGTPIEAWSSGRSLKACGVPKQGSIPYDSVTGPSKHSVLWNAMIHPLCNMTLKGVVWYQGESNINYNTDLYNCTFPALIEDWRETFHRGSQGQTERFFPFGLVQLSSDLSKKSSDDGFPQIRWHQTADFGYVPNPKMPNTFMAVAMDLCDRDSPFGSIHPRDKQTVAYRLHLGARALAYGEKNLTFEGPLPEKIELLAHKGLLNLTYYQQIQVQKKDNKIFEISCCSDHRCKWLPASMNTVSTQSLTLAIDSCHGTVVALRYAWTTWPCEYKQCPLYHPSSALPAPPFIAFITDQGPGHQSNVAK
PRMT1 inh: PRMT1 methyltransferase inhibitors, primary screen, biochemical, fluorescence polarization | Protein arginine N-methyltransferase 1 (Homo sapiens), Q99873 | recombinant PRMT1, activity-based probe fluorescence polarization | inhibition, % at 2.79 µM | 370,000 tested, 1.3% active | AID 652257, 2013;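 active means inhibition above about 21% made by adding two undisclosed values, limit read from the data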
ABHD4 inh: ABHD4 inhibitors, primary screen, biochemical, fluorescence polarization, mouse; purified mABHD4, FP-Rh probe fluorescence polarization; (Lyso)-N-acylphosphatidylethanolamine lipase (Mus musculus), Q8VD66; 370,000 tested, 0.54% active; inhibition, % at 8.92 µM;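 active means inhibition exceeding the mean over every tested compound plus 3 SD, cut at about 30% in these data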;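 further: 0% = plate median of compound wells and 100% = S159A mutant with DMSO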
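assay system = mABHD4 protein | compound dosing = single nominal dose of 8.92 µM, 0.89% DMSO final | read-out basis = percent inhibition of probe binding, normalized to plate controls | schedule = Enzyme–compound pre-incubation 45 min, then probe 60 min, both 25 °C | detection = fluorescence polarization, excitation 525 nm, emission 598 nm, BODIPY TMR filters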
TCR CD3 inh: inhibitors of human TCR-CD3 interaction, primary screen, biochemical, fluorescence, TAMRA-labeled TCR probe; T-cell receptor (TCR); 360,000 tested, 0.37% active; inhibition, % at 9.4 µM;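 further: recombinant mutant TCR 2C K166C tagged with TAMRA read by polarization; 0% = receptor in buffer alone and 100% = receptor with positive control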
HTRA1 inh: HTRA1 serine protease inhibitors, primary screen, biochemical, fluorescence polarization, HTS; recombinant HTRA1, FP-rhodamine activity-based probe; inhibition, % at 5.96 µM; 340,000 tested, 0.5% active; in the data active means inhibition above about 36%;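 further: 0% = enzyme with DMSO and 100% = wells lacking enzyme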
HTRA1 conf: HTRA1 protease inhibitors, retest, confirmation, biochemical, fluorescence polarization; AID 540248, 2011; shares compounds with HTRA1 inh; inhibition, % at 5.96 µM; 1,600 tested, 66% active; recombinant HTRA1, FP-rhodamine activity-based probe;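 active means mean inhibition over three repeats above a set limit taken from the earlier primary screen, cut at about 37% in these data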;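 further: 0% = HTRA1 with DMSO and 100% = wells lacking HTRA1; inhibitors block probe binding so polarization drops and inhibition rises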
BSA TAMRA ctr: compounds interfering with TAMRA-BSA probe, counter-screen for TCR-CD3 interaction inhibitor project, biochemical, fluorescence, TAMRA-labeled BSA; shares compounds with TCR CD3 inh; TAMRA-labeled BSA probe fluorescence counterscreen; inhibition, % at 9.4 µM; 1,200 tested, 10% active; in the data active means inhibition above about 23%;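 further: 0% = buffer low control and 100% = reference high control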
TCR-CD3 inh conf: TCR-CD3 interaction inhibitors, retest, confirmation, biochemical, fluorescence, TAMRA-labeled TCR probe; shares compounds with TCR CD3 inh; TAMRA-labeled TCR probe fluorescence binding assay; inhibition, % at 9.4 µM; 1,200 tested, 48% active
PRMT1 inh conf: PRMT1 methyltransferase inhibitors, confirmation, biochemical, fluorescence polarization, triplicate | shares compounds with PRMT1 inh | recombinant His-PRMT1, activity-based probe fluorescence polarization | inhibition, % at 2.79 µM | 3,300 tested, 42% active;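 active means mean inhibition across replicates above the hit cutoff derived for the earlier primary screen, cut at about 22% in these data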
mABHD4 conf: ABHD4 inhibitors, retest, confirmation, biochemical, fluorescence polarization, mouse | shares compounds with ABHD4 inh | purified mABHD4, FP-Rh probe fluorescence polarization | inhibition, % at 8.92 µM | 1,800 tested, 55% active;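 active means mean inhibition across replicates above the hit cutoff set in the primary screen, cut at about 30% in these data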;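 further: 0% = wild-type ABHD4 with DMSO and 100% = catalytically dead S159A mutant with DMSO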
SIAE confirm: human SIAE inhibitors, retest, confirmation, biochemical, fluorescence polarization, FP-Rh probe, triplicate; SIAE FP-Rh activity-based probe; shares compounds with SIAE primary; 2,300 tested, 13% active; inhibition, % at 9.66 µM;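 active means mean inhibition of the replicates above the hit cutoff set in the primary screen, cut at about 17% in these data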;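 further: 0% = SIAE with DMSO and probe and 100% = probe without SIAE; inhibitors lower polarization as more probe stays unbound to SIAE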
Active calls of the source: *; ! = not confirmed by another sample. Unless noted, no stated cut-off is given here; in the data, active means inhibition above about 19%; inactive means the rest.

For CC(=O)c1ccc2c(c1)C1C(Cl)C(Sc3ccccc3[N+](=O)[O-])CC1C(C(=O)O)N2 (configuration not stated) the results were SIAE primary 21*, PRMT1 inh 49*, ABHD4 inh 54*, TCR CD3 inh 28*, HTRA1 inh 88*, HTRA1 conf 71*, BSA TAMRA ctr -2, TCR-CD3 inh conf 17, PRMT1 inh conf 23*, mABHD4 conf 104* and SIAE confirm 8.
For CCOC(=O)N(c1ccccc1)P1(=S)OCCO1 the results were SIAE primary -1, PRMT1 inh 14, ABHD4 inh 11, TCR CD3 inh -8 and HTRA1 inh -1.
`CN(C)[C@@H]1C(=O)C(C(N)=O)=C(O)[C@@]2(O)C(=O)C3=C(O)c4c(O)ccc(Cl)c4[C@@](C)(O)[C@H]3C[C@@H]12` gave SIAE primary 9, PRMT1 inh 24*, ABHD4 inh 57*, TCR CD3 inh 11, HTRA1 inh 40*, HTRA1 conf 15 and mABHD4 conf 8.
Screening Cc1ccc(/C=C2/C(=O)NC(=O)N(C)C2=O)cc1 returned SIAE primary -4, PRMT1 inh 20, ABHD4 inh 4, TCR CD3 inh -2 and HTRA1 inh 7.
For CCOC(=O)[C@]12Cc3cc4ccccc4cc3[C@H]1N(Cc1ccccc1)C(=O)c1ccccc12 the results were SIAE primary -12, PRMT1 inh -3, ABHD4 inh -10 and TCR CD3 inh 4.
For CC1=C[C@@H]2c3cccc4[nH]cc(c34)C[C@H]2N(C)C1 the results were SIAE primary 17*, PRMT1 inh 39*, ABHD4 inh 19, TCR CD3 inh 13, HTRA1 inh 40*, HTRA1 conf 16, PRMT1 inh conf 36* and SIAE confirm 1.
Screening CC(C)(C)NC(=O)CN1C(=O)[C@@H](Cc2c[nH]c3ccccc23)N=C(c2ccccc2)c2ccccc21 returned SIAE primary 3, PRMT1 inh -3 and ABHD4 inh -8.
Screening CCCCCCCCCCCCCCCC[N+](C)(C)C returned SIAE primary 5, PRMT1 inh -1, ABHD4 inh 32*, TCR CD3 inh 6, HTRA1 inh 54*, HTRA1 conf 78* and mABHD4 conf 55*.
